# Hits are enriched below; roughly 5.3% of the tested compounds scored in any of these assays.
# CSC inhib: cancer stem cell viability inhibitors, primary screen, luminescence; 300,000 compounds, 1.1% hits; cancer stem cell-like cells viability; inhibition, % at 7.5 µM; in the data active = inhibition above about 75%; inconclusive = no clear call, values can overlap the other calls; tested in HMLE shEcad cells
# Beta cell apopt: inhibitors of cytokine-induced beta cell apoptosis, primary screen, luminescence. INS-1E cytokine-induced death, ATP luminescence, 48 h; percent of positive-control rescue, neutral wells zero. protection from apoptosis, % (concentration not given with the values). 300,000 compounds, 0.8% hits;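 active = Every replicate reaches about 75%, or at least half do and their mean reaches it too, limit read from the data; inconclusive = At least half of replicates reach the limit but their mean does not; inactive = Under half of replicates reach the limit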;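 note: higher means more ATP so stronger rescue from cytokine killing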
# Calb FLC: C. albicans growth inhibition with fluconazole, primary screen, CaCi-2 strain, Alamar Blue fluorescence; C. albicans CaCi-2 (fluconazole-resistant clinical isolate) + fluconazole, 48 h; growth inhibition, % (no concentration beside the values); 300,000 compounds, 0.57% hits;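 active = growth inhibition above about 58% in most replicates, limit read from the data, passing the limit was not always enough; inconclusive = exactly half the replicates above a set limit; inactive = most replicates below a set limit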;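 note: all wells also contain fluconazole at 8 µg/ml as a sub-toxic cotreatment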
# Mdm2-MdmX inh: inhibitors of human Mdm2-MdmX association, primary screen, cell-based, luminescence, split luciferase, SaOS-2, uHTS; Protein Mdm4 (Homo sapiens) + E3 ubiquitin-protein ligase Mdm2 (Homo sapiens), …; SaOS-2 split-luciferase Mdm2/MdmX complementation; inhibition, % at 8 µM; 330,000 compounds, 3% hits;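 active = inhibition of at least 50% at 8 µM in the primary screen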
# Target sequence (O15151 whole entry, looked up): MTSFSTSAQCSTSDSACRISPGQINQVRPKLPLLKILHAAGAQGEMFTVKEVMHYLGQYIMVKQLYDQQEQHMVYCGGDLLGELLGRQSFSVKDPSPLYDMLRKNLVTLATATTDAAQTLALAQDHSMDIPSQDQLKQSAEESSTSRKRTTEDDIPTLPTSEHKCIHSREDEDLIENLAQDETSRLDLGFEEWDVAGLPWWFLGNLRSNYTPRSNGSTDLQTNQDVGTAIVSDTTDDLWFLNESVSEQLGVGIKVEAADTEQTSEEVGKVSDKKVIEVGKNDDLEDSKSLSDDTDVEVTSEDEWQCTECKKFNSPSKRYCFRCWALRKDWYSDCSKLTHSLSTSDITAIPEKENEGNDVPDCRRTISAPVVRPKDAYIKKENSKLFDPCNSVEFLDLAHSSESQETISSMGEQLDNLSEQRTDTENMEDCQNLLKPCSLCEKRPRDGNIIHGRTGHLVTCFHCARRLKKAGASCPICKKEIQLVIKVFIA
# Target sequence (Q00987 whole entry, looked up): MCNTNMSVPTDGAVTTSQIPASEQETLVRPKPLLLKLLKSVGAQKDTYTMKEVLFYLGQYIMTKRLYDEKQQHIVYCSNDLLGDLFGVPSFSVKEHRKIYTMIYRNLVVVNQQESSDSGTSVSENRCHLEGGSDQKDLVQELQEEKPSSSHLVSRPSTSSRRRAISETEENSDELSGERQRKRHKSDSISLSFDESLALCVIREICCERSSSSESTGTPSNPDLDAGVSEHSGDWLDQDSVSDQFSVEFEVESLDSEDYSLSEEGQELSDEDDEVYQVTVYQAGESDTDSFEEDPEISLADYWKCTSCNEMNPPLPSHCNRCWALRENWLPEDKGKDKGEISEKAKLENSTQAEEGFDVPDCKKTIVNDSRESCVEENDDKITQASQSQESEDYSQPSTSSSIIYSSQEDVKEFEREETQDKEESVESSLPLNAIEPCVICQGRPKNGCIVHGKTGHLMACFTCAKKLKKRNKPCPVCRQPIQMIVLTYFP
# T cruzi repl: inhibitors of intracellular T. cruzi growth, primary screen, luminescence, NIH3T3 host cells. T. cruzi beta-gal in NIH3T3, 90 h. inhibition, % (test concentration not listed). 300,000 compounds, 1.4% hits;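 active = mean inhibition across valid replicates above about 55%, limit read from the data; inconclusive = mean below that limit but half or more replicates reach it; inactive = mean below it, under half of replicates reach it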;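 note: signal also drops with host cell toxicity which is not excluded here; higher percent means less beta-gal luminescence so fewer parasites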
#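 assay system = mouse NIH/3T3 fibroblasts infected with β-gal-expressing T. cruzi Tulahuen C4 | input = 5,000 NIH/3T3 host cells per well | buffer or medium = DMEM plus 2% FBS | timing = 3 h host attachment, then at least 90 h co-culture | measured by = GalScreen luminescence, 60 min | evaluation = luminescence reflecting intracellular parasite burden, expressed as percent inhibition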
# NLRP3 yeast inh: NALP3 inflammasome inhibitors in reconstituted yeast, primary screen, luminescence, uHTS. Yeast reconstituted NLRP3/ASC/caspase-1, beta-gal luminescence, 24 h. inhibition, % at 10 µM. 330,000 compounds, 0.39% hits;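 active = inhibition of 50% or more; inactive = inhibition below 50%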
# Mdm2 MdmX conf: Mdm2-MdmX complex disruptors, retested hits, confirmation, luminescence, single concentration. 10,000 compounds, 55% hits. Mdm2-MdmX binding, luminescent assay. shares compounds with Mdm2-MdmX inh. inhibition, % at 8 µM; in the data active = inhibition above about 40%
# Full FLuc ctr: full-length luciferase signal inhibition, confirmation, counter-screen for Mdm2/MdmX interaction inhibitor project, cell-based, single concentration, SaOS-2 | shares compounds with Mdm2-MdmX inh | SaOS-2 full-length luciferase counterscreen, luminescence | inhibition, % at 8 µM | 6,200 compounds, 77% hits;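 active = mean inhibition at 8 µM reaching about 37%, which flags the compound as non-specific, limit read from the data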;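 note: p53-null SaOS-2 cells with luciferase driven by a doxycycline-inducible promoter; compound on cells about two nights before reading with doxycycline added after day one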
# Hits are given with their value; - = inactive; ? = inconclusive; . = not tested or not shown.
SMILES,CSC inhib,Beta cell apopt,Calb FLC,Mdm2-MdmX inh,T cruzi repl,NLRP3 yeast inh,Mdm2 MdmX conf,Full FLuc ctr
C=CCn1c(O)c(N=O)c2ccccc21,-,-,-,-,-,-,.,.
Cc1cc(=O)n2[nH]nnc2n1,-,-,-,-,-,-,.,.
O=S(=O)(Nc1ccc(-c2cnco2)cc1)c1ccccc1,-,-,-,-,-,-,.,.
CC1c2cc3c(cc2CCN1C(=O)c1ccc(Br)cc1)OCCCO3 (centres undefined),-,-,-,70,-,-,46,47
Cc1ccc2c(C)nc(Nc3nc(CSc4nnnn4-c4ccccc4)cc(=O)[nH]3)nc2c1,-,-,-,88.8,-,-,61.0,62.6
COc1ccc(Cl)cc1NC(=O)CN(C)C(=O)c1ccc(COc2ccccc2)cc1,-,-,-,-,-,-,.,.
CN(C)CCCN(C(=O)c1ccc(C(=O)c2ccccc2)cc1)c1nc2cc3c(cc2s1)OCCO3,-,-,-,53,-,-,-,87
O=C(O)c1c2c(nc3ccccc13)/C(=C/c1ccc(O)cc1)CC2,-,-,-,62,-,-,60,106
COc1ccc(Cc2nnc(NC(=O)c3cccc(C)c3)s2)cc1,-,-,-,-,-,-,.,.
COc1cc(C(=O)N2CCCC(c3nc(-c4cccs4)no3)C2)cc(OC)c1OC (centres undefined),.,-,-,-,-,-,.,.
O=[N+]([O-])c1ccc(/C=N/NC(=S)Nc2ccc(Cl)cc2Cl)s1,124,-,107,63,56,-,70,52
CC(C)N(C(=O)[C@H]1CC(CC(=O)NCc2cccc(C(F)(F)F)c2)C(=O)N2CCc3c([nH]c4ccccc34)[C@]12C)C(C)C (some centres undefined),.,-,.,63.8,.,-,-,.
COc1ccc(OC)c(NC(=O)Cc2coc3ccc(C)cc23)c1,-,-,-,-,-,-,.,.
Cc1ccc2occ(C(c3nnnn3C3CCCC3)N3CCN(C(=O)c4ccco4)CC3)c(=O)c2c1 (centres undefined),-,-,-,-,-,-,.,.
CCOC(=O)/C(C#N)=C/c1cc(C)n(-c2ccc(C)cc2)c1C,-,-,-,-,-,-,.,.
CCCOc1ccc(CNC(=O)C2CCN(C(=O)N3CCOc4ccccc43)CC2)cc1,-,-,-,51,-,-,-,.
CCCCN(CCCC)C(=S)N/N=C/c1c(C)[nH]n(-c2ccccc2)c1=O,-,86.7,-,83.7,-,-,78.3,44.8
Cc1cc(-c2nn(-c3ccccc3F)cc2CN2CCC(C(N)=O)CC2)c(C)s1,-,-,-,-,-,-,.,.
COc1ccc(N/N=C(/C)c2cnnc(-c3ccccc3)n2)cc1,-,-,-,78.8,-,-,-,.
COc1ccc2c(c1OC)C(=O)N1c3ccccc3C(=O)N(c3ccccc3F)C21 (centres undefined),-,-,-,66.3,-,-,59.6,75.9
O=C(Nc1c(F)cccc1F)c1cnc(N2CCN(c3ccccn3)CC2)c2ccccc12,-,-,-,57,-,-,-,.
Cc1nc(N2CCc3ccccc3C2)[nH]c(=O)c1Cc1ccccc1,-,-,-,-,-,-,.,.
CC(C)c1ccc(-c2nc3ccccc3s2)cc1,-,-,-,87,-,-,88,-
COCCNC(=O)c1ccc2c(Cl)c3c(nc2c1)CCC3,-,-,-,-,-,-,.,.
CCOC(=O)c1c(C)nc2sc(C(=O)Nc3ccc(OC)cc3)c(N)c2c1-c1ccc(OC)cc1,-,-,-,58,-,-,56,53
SMILES,CSC inhib,Beta cell apopt,Calb FLC,Mdm2-MdmX inh,T cruzi repl,NLRP3 yeast inh,Mdm2 MdmX conf,Full FLuc ctr
COc1ccccc1CNC(=O)CCCOc1cc(=O)n(C)c2ccccc12,-,-,?,58.5,-,-,-,.
Cc1ccc(C)c(S(=O)(=O)N2CCN(Cc3ccc(O)c4ncccc34)CC2)c1,-,87,110,78,-,-,71,36
Cc1cccc(OCCN2C(=O)C(=O)c3cc(C)ccc32)c1,-,-,-,69,-,-,62,90
COc1ccc(NC(=O)Cn2nnc(C(=O)NCc3ccco3)c2N)cc1,-,-,-,-,-,-,.,.
CC(=O)c1cccc(NC(=O)CNC(=O)c2sc3ccccc3c2Cl)c1,-,.,-,76,-,-,48,55
O=C1NN(c2ccccc2)C(=O)/C1=C/c1ccc(-c2ccc(C(=O)O)cc2)o1,-,.,-,-,-,-,.,.
O=C(c1cccc(COc2cccc3ccccc23)c1)N1CCCC1,-,-,-,50,-,-,-,.
COc1ccc(NS(=O)(=O)c2cc(NC(=O)/C=C/c3cccs3)ccc2N2CCOCC2)cc1,-,-,-,53,-,-,-,.
Cn1c(=NC(=O)c2cccc([N+](=O)[O-])c2)sc2ccccc21,-,-,-,-,-,-,.,.
O=C(NC1CC1)c1ccc2c(c1)S(=O)(=O)c1cc(Cl)ccc1C2=O,-,-,.,95,.,-,94,38
Cc1ccc(NS(=O)(=O)c2ccc(Cl)c(NC(=S)NC(=O)C3CCCCC3)c2)cc1Cl,106,102,-,72,-,-,-,.
COc1ccc(-c2noc(CCC(=O)NCc3cccnc3)n2)cc1,-,-,-,-,-,-,.,.
O=C1c2ccccc2C(Nc2ccc(Cl)cn2)N1c1ccccn1 (centres undefined),-,-,-,-,-,-,.,.
O=C(Cn1ncc(N2CCCC2)c(Cl)c1=O)c1ccc(Cl)cc1,-,-,-,-,-,-,.,.
O=C1c2ccccc2/C(=C\c2ccc3[nH]ccc3c2)N1c1ccccc1,.,-,.,-,.,-,.,.
O=C(Nc1nc2ccc(C(=O)N3CCCCC3)cc2s1)C1CCCCC1,-,-,-,51,-,-,57,79
CCn1c(=O)c(C(=O)CN2CCN(S(=O)(=O)c3ccc(C)cc3C)CC2)c(N)n(Cc2ccccc2)c1=O,-,-,-,53,-,-,43,75
CCCc1ccc(Oc2coc3cc(OCC(=O)Nc4ccccc4C)ccc3c2=O)cc1,-,-,-,-,-,-,.,.
CC1CCN(C(=O)c2ccccc2NC(=O)c2cccc(S(=O)(=O)N(C)C)c2)CC1,-,-,-,-,-,-,.,.
CCCCNc1c(-c2ccc(OC)c(SC3CCCCC3)c2)nc2ccc(C)cn12,.,.,.,97.5,.,-,45.6,-

# Source: PubChem
